Measurements: PMC5084759 (British Journal of Haematology, 2016)

Tests used:
[1] = tested on: relapsed and/or refractory multiple myeloma; assay: Myeloma disease response; format: in vivo, human
Outline: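 Part B dosing was oral ixazomib 4, 3 or 2·3 mg on days 1, 8 and 15 of 28-d cycles. Some patients also received dexamethasone 40 mg (20 mg if >75 years) on days 1, 8, 15 and 22 at investigator discretion. Investigators assessed response by IMWG uniform criteria across all cycles, with one bone marrow assessment to document CR. DOR ran from first CR/VGPR/PR to first progression.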

[2] = Safety and tolerability: adverse events; format: in vivo, human; settings: for On-study deaths: first dose to 30 d after last dose
Outline: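 The safety population was all patients given ≥1 dose: a single 3 mg dose in Part A, then optional Part B dosing at 4, 3 or 2·3 mg on days 1, 8 and 15 of 28-d cycles, with or without dexamethasone. AEs, including SAEs, were recorded throughout treatment up to 30 d after the last dose and graded by NCI CTCAE v4.03.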

[3] = ref Gupta et al, 2013; cited from earlier work
[4] = Stability of ixazomib in dialysate fluid; format: physicochemical; settings: dialysate fluid used in haemodialysis
CYP1A2 = settings: supra-therapeutic concentrations; ref unpublished observations; cited from earlier work
[5] = CrCl 30-89 ml/min; ref Gupta et al, 2015b; cited from earlier work
CYP3A = settings: supra-therapeutic concentrations; ref unpublished observations; cited from earlier work
[6] = Single-dose plasma pharmacokinetics of oral ixazomib; format: in vivo, human; settings: for Total AUC0-last, geometric mean (% CV): single 3 mg oral dose
Outline: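 Groups were CrCl ≥90 or <30 ml/min (Cockcroft–Gault) or on haemodialysis. Each patient took a single oral 3 mg dose fasted with about 240 ml water. Plasma was sampled pre-dose to 336 h and assayed by LC-MS/MS (0·5–500 ng/ml). Cmax and AUC0-last came from non-compartmental analysis. Group ratios of geometric means (90% CI) came from ANOVA on log-transformed parameters, with normal function as reference.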

[7] = Haemodialysis clearance, pre- and post-dialyser plasma samples in ESRD patients; format: in vivo, human
[8] = severe RI/ESRD patients versus patients with normal renal function

CC(C)C[C@H](NC(=O)CNC(=O)c1cc(Cl)ccc1Cl)B(O)O [ixazomib]
Patients with a response ([1]; normal renal function or ESRD groups (3 and 4 response-evaluable)): no patients | Patients with a PR ([1]; severe RI, 11 response-evaluable): five | Any TEAE ([2]; ESRD (N = 7)): 6 (86) n (%) | Any TEAE, Grade ≥3 ([2]; ESRD (N = 7)): 4 (57) n (%) | Drug-related SAE ([2]; ESRD (N = 7)): 0 n (%) | SAE ([2]; ESRD (N = 7)): 3 (43) n (%) | Study drug-related TEAE ([2]; ESRD (N = 7)): 4 (57) n (%) | Study drug-related TEAE, Grade ≥3 ([2]; ESRD (N = 7)): 1 (14) n (%) | TEAE resulting in ixazomib discontinuation ([2]; ESRD (N = 7)): 0 n (%) | TEAE resulting in ixazomib dose reduction ([2]; ESRD (N = 7)): 0 n (%) | TEAE: Anaemia ([2]; ESRD (N = 7)): 2 (29) n (%) | TEAE: Arthralgia ([2]; ESRD (N = 7)): 1 (14) n (%) | TEAE: Constipation ([2]; ESRD (N = 7)): 1 (14) n (%) | TEAE: Diarrhoea ([2]; ESRD (N = 7)): 1 (14) n (%) | TEAE: Dizziness ([2]; ESRD (N = 7)): 1 (14) n (%) | TEAE: Dyspnoea ([2]; ESRD (N = 7)): 1 (14) n (%) | TEAE: Fatigue ([2]; ESRD (N = 7)): 1 (14) n (%) | TEAE: Hypotension ([2]; ESRD (N = 7)): 1 (14) n (%) | TEAE: Nausea ([2]; ESRD (N = 7)): 2 (29) n (%) | TEAE: Peripheral oedema ([2]; ESRD (N = 7)): 0 n (%) | TEAE: URT infection ([2]; ESRD (N = 7)): 1 (14) n (%) | TEAE: Vomiting ([2]; ESRD (N = 7)): 2 (29) n (%) | On-study deaths ([2]; ESRD (N = 7)): 1 (14) n (%) | Dose reductions for ixazomib or dexamethasone ([2]; ESRD group): no dose reductions | Incidence of AE anaemia ([2]; ESRD group): 29% | Incidence of grade ≥3 AEs ([2]; ESRD group): 57% | Incidence of serious AEs ([2]; ESRD group): 43% | On-study deaths, number ([2]; ESRD group): 1 | Investigator-attributed drug-related anaemia ([2]; ESRD patients): 0% | Incidence of TEAE anaemia ([2]; all 41 patients): 22% | Incidence of TEAE diarrhoea ([2]; all 41 patients): 39% | Incidence of TEAE fatigue ([2]; all 41 patients): 29% | Incidence of TEAE nausea ([2]; all 41 patients): 34% | Incidence of TEAE vomiting ([2]; all 41 patients): 32% | Incidence of grade ≥3 TEAE anaemia ([2]; all 41 patients): 15% | Incidence of grade ≥3 TEAE decreased platelet count ([2]; all 41 patients): 7% | Incidence of grade ≥3 TEAE hypotension ([2]; all 41 patients): 7% | Patients with a TEAE of any grade ([2]; all 41 patients): 95% | Patients who developed peripheral neuropathy ([2]; all 41 patients (six patients)): 15% | Incidence of study drug-related TEAE diarrhoea ([2]; all patients): 29% | Incidence of study drug-related TEAE nausea ([2]; all patients): 29% | On-study deaths, number ([2]; all patients): three | Patients with at least 1 TEAE ([2]; four patients with solid tumours (three patients)): 75% | Any TEAE ([2]; normal renal function (N = 20)): 19 (95) n (%) | Any TEAE, Grade ≥3 ([2]; normal renal function (N = 20)): 9 (45) n (%) | Drug-related SAE ([2]; normal renal function (N = 20)): 3 (15) n (%) | SAE ([2]; normal renal function (N = 20)): 3 (15) n (%) | Study drug-related TEAE ([2]; normal renal function (N = 20)): 16 (80) n (%) | Study drug-related TEAE, Grade ≥3 ([2]; normal renal function (N = 20)): 7 (35) n (%) | TEAE resulting in ixazomib discontinuation ([2]; normal renal function (N = 20)): 2 (10) n (%) | TEAE resulting in ixazomib dose reduction ([2]; normal renal function (N = 20)): 4 (20) n (%) | TEAE: Anaemia ([2]; normal renal function (N = 20)): 1 (5) n (%) | TEAE: Arthralgia ([2]; normal renal function (N = 20)): 3 (15) n (%) | TEAE: Constipation ([2]; normal renal function (N = 20)): 5 (25) n (%) | TEAE: Diarrhoea ([2]; normal renal function (N = 20)): 9 (45) n (%) | TEAE: Dizziness ([2]; normal renal function (N = 20)): 1 (5) n (%) | TEAE: Dyspnoea ([2]; normal renal function (N = 20)): 2 (10) n (%) | TEAE: Fatigue ([2]; normal renal function (N = 20)): 5 (25) n (%) | TEAE: Hypotension ([2]; normal renal function (N = 20)): 1 (5) n (%) | TEAE: Nausea ([2]; normal renal function (N = 20)): 7 (35) n (%) | TEAE: Peripheral oedema ([2]; normal renal function (N = 20)): 2 (10) n (%) | TEAE: URT infection ([2]; normal renal function (N = 20)): 5 (25) n (%) | TEAE: Vomiting ([2]; normal renal function (N = 20)): 6 (30) n (%) | On-study deaths ([2]; normal renal function (N = 20)): 0 n (%) | AEs leading to ixazomib discontinuations ([2]; normal renal function group): 10% | AEs leading to ixazomib dose reductions ([2]; normal renal function group): 20% | Incidence of AE anaemia ([2]; normal renal function group): 5% | Incidence of grade ≥3 AEs ([2]; normal renal function group): 45% | Incidence of serious AEs ([2]; normal renal function group): 15% | Investigator-attributed drug-related anaemia ([2]; normal renal function group): 5% | Any TEAE ([2]; severe RI (N = 14)): 14 (100) n (%) | Any TEAE, Grade ≥3 ([2]; severe RI (N = 14)): 11 (79) n (%) | Drug-related SAE ([2]; severe RI (N = 14)): 2 (14) n (%) | SAE ([2]; severe RI (N = 14)): 6 (43) n (%) | Study drug-related TEAE ([2]; severe RI (N = 14)): 12 (86) n (%) | Study drug-related TEAE, Grade ≥3 ([2]; severe RI (N = 14)): 7 (50) n (%) | TEAE resulting in ixazomib discontinuation ([2]; severe RI (N = 14)): 4 (29) n (%) | TEAE resulting in ixazomib dose reduction ([2]; severe RI (N = 14)): 4 (29) n (%) | TEAE: Anaemia ([2]; severe RI (N = 14)): 6 (43) n (%) | TEAE: Arthralgia ([2]; severe RI (N = 14)): 2 (14) n (%) | TEAE: Constipation ([2]; severe RI (N = 14)): 3 (21) n (%) | TEAE: Diarrhoea ([2]; severe RI (N = 14)): 6 (43) n (%) | TEAE: Dizziness ([2]; severe RI (N = 14)): 4 (29) n (%) | TEAE: Dyspnoea ([2]; severe RI (N = 14)): 3 (21) n (%) | TEAE: Fatigue ([2]; severe RI (N = 14)): 6 (43) n (%) | TEAE: Hypotension ([2]; severe RI (N = 14)): 3 (21) n (%) | TEAE: Nausea ([2]; severe RI (N = 14)): 5 (36) n (%) | TEAE: Peripheral oedema ([2]; severe RI (N = 14)): 4 (29) n (%) | TEAE: URT infection ([2]; severe RI (N = 14)): 1 (7) n (%) | TEAE: Vomiting ([2]; severe RI (N = 14)): 5 (36) n (%) | On-study deaths ([2]; severe RI (N = 14)): 2 (14) n (%) | AEs leading to ixazomib discontinuations ([2]; severe RI group): 29% | AEs leading to ixazomib dose reductions ([2]; severe RI group): 29% | Incidence of AE anaemia ([2]; severe RI group): 43% | Incidence of grade ≥3 AEs ([2]; severe RI group): 79% | Incidence of serious AEs ([2]; severe RI group): 43% | Investigator-attributed drug-related anaemia ([2]; severe RI group): 29% | On-study deaths, number ([2]; severe RI group): 2 | Any TEAE ([2]; total (N = 41)): 39 (95) n (%) | Any TEAE, Grade ≥3 ([2]; total (N = 41)): 24 (59) n (%) | Drug-related SAE ([2]; total (N = 41)): 5 (12) n (%) | SAE ([2]; total (N = 41)): 12 (29) n (%) | Study drug-related TEAE ([2]; total (N = 41)): 32 (78) n (%) | Study drug-related TEAE, Grade ≥3 ([2]; total (N = 41)): 15 (37) n (%) | TEAE resulting in ixazomib discontinuation ([2]; total (N = 41)): 6 (15) n (%) | TEAE resulting in ixazomib dose reduction ([2]; total (N = 41)): 8 (20) n (%) | TEAE: Anaemia ([2]; total (N = 41)): 9 (22) n (%) | TEAE: Arthralgia ([2]; total (N = 41)): 6 (15) n (%) | TEAE: Constipation ([2]; total (N = 41)): 9 (22) n (%) | TEAE: Diarrhoea ([2]; total (N = 41)): 16 (39) n (%) | TEAE: Dizziness ([2]; total (N = 41)): 6 (15) n (%) | TEAE: Dyspnoea ([2]; total (N = 41)): 6 (15) n (%) | TEAE: Fatigue ([2]; total (N = 41)): 12 (29) n (%) | TEAE: Hypotension ([2]; total (N = 41)): 5 (12) n (%) | TEAE: Nausea ([2]; total (N = 41)): 14 (34) n (%) | TEAE: Peripheral oedema ([2]; total (N = 41)): 6 (15) n (%) | TEAE: URT infection ([2]; total (N = 41)): 7 (17) n (%) | TEAE: Vomiting ([2]; total (N = 41)): 13 (32) n (%) | On-study deaths ([2]; total (N = 41)): 3 (7) n (%) | PK interaction between ixazomib and dexamethasone [3]: no PK interaction | Stability in dialysate [4]: instability | Contribution to in vitro metabolism of ixazomib (CYP1A2): primary contributors | Ixazomib clearance in patients with mild or moderate RI [5]: not altered | Contribution to in vitro metabolism of ixazomib (CYP3A): primary contributors | Total systemic exposure, higher versus normal renal function [6, 8]: 39% | Unbound systemic exposure, higher versus normal renal function [6, 8]: 38% | Total AUC0-last, geometric mean (% CV) ([6]; ESRD (n = 6)): 783 (35) h·ng/ml | Total AUC0-last, geometric mean (% CV) ([6]; normal renal function (n = 15)): 575 (38) ^c h·ng/ml | Total AUC0-last, geometric mean (% CV) ([6]; severe RI (n = 10)): 813 (51) ^d h·ng/ml | Haemodialysis clearance as share of overall systemic clearance ([7]; ESRD patients requiring haemodialysis): less than 10% | Ixazomib concentrations in pre- versus post-dialyser samples ([7]; ESRD patients, 4-h haemodialysis session about 24-28 h after dose): similar | clearance ([7]; human, plasma, oral, 3 mg): < 2 mL/min
